In ChEMBL document CHEMBL3120163, “Octulosonic acid derivatives from Roman chamomile (Chamaemelum nobile) with activities against inflammation and metabolic disorder” (J Nat Prod, 2014):

How the values were obtained:
[1] = Inhibition of PMA-induced NFkappaB transcriptional activity in human SW1353 cells treated for 30 mins followed by PMA challenge measured after 6 to 8 hrs by luciferase reporter gene assay; format: cell-based
Method in brief: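 After 24 h they were pretreated with compound for 30 min, then stimulated with PMA 70 ng/mL for 6−8 h. Percent decrease in luciferase is relative to vehicle. Positive control: parthenolide.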

[2] = biological target: T1, Nitric oxide synthase, inducible (Mus musculus, UniProt P29477); assay: Inhibition of iNOS in mouse RAW264.7 cells assessed as LPS-induced nitric oxide production treated for 30 mins followed by LPS challenge measured after 24 hrs by Griess reagent method; format: cell-based
T1 sequence (P29477 whole entry): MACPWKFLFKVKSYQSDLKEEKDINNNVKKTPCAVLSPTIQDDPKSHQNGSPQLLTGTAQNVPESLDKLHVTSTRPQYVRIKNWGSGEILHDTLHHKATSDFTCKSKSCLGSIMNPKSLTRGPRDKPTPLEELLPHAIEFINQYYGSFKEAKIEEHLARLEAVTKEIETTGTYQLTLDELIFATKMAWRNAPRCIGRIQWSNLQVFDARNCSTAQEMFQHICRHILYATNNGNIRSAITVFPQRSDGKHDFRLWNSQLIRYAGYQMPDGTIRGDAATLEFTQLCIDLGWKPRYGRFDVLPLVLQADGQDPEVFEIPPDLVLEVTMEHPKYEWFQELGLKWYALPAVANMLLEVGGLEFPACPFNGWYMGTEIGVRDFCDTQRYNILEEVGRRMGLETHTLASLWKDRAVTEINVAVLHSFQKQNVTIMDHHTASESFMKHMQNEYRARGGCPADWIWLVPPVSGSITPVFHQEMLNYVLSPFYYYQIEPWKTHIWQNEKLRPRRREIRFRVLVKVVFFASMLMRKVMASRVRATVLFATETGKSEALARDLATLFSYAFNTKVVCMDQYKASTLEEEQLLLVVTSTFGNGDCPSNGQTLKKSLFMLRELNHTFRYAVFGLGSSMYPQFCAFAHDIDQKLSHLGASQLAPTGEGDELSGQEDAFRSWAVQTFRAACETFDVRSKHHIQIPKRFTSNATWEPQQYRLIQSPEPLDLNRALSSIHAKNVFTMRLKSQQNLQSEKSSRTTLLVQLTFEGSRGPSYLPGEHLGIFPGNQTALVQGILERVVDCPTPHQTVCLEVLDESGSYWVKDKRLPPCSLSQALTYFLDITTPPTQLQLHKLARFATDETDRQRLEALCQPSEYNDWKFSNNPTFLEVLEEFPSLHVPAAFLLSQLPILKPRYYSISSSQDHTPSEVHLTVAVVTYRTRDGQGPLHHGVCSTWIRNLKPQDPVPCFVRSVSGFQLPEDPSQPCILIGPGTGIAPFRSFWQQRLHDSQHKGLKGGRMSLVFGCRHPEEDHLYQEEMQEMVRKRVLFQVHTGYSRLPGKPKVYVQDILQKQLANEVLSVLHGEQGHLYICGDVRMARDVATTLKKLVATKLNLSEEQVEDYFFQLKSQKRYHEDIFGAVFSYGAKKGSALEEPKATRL
Method in brief: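 RAW264.7 macrophages were grown in phenol red-free RPMI with 10% bovine calf serum. Cells were seeded at 100 000 per well and grown 24 h to at least 75% confluency. Compound was added 30 min before LPS 5 μg/mL, then incubated 24 h. Supernatant nitrite was measured by Griess reagent; percent inhibition is versus vehicle, with IC50 from dose-response curves. Positive control: parthenolide.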

[3] = biological target: T2, Peroxisome proliferator-activated receptor alpha (Homo sapiens) (UniProt Q07869); assay: Activation of PPARalpha in human HepG2 cells at 25 uM after 24 hrs by luciferase reporter gene assay relative to vehicle-treated control; format: cell-based
T2 sequence (whole entry): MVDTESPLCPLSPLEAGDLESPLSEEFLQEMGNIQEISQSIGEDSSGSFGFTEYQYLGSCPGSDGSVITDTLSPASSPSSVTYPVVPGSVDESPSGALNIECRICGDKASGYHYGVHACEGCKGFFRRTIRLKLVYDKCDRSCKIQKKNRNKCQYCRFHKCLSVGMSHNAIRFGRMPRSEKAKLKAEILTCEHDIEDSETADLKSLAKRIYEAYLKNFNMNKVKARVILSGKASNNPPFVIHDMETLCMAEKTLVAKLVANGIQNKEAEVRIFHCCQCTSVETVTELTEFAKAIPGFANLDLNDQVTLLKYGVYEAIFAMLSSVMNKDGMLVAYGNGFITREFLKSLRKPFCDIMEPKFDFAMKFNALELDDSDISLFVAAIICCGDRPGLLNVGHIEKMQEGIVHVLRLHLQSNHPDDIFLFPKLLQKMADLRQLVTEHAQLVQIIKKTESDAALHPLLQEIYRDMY
Method in brief: (§1)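 HepG2 cells in DMEM with 10% FBS were electroporated at 160 V with a single 70 ms pulse. Plasmid pairs were pSG5-PPARα + PPRE X3-tk-luc, pCMV-rPPARγ + pPPREaP2-tk-luc, or pCMX-hLXRα + LXRE-tk-luc. Cells were seeded at 5 × 10^4 per well, grown 24 h, then dosed. After 24 h the cells were lysed and luciferase read. Fold induction is versus vehicle. Positive controls: ciprofibrate, rosiglitazone, 25-hydroxycholesterol.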

[4] = biological target: T3, Peroxisome proliferator-activated receptor gamma (Homo sapiens) (UniProt P37231); assay: Activation of PPARgamma in human HepG2 cells at 25 uM after 24 hrs by luciferase reporter gene assay relative to vehicle-treated control; format: cell-based; method in brief: as §1
T3 sequence (whole entry): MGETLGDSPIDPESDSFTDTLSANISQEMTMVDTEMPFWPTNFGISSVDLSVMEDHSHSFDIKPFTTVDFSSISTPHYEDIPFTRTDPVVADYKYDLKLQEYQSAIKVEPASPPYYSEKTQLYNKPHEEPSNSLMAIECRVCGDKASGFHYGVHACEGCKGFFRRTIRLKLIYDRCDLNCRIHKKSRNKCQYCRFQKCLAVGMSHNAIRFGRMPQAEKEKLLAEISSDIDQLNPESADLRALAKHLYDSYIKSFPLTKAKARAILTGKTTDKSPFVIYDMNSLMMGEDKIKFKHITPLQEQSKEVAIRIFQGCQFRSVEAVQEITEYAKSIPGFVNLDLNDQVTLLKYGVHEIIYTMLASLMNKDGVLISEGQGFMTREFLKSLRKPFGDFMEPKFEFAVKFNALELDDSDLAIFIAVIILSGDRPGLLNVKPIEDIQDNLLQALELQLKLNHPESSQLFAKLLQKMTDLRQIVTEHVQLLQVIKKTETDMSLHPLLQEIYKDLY

[5] = biological target: T4, Oxysterols receptor LXR-alpha (Homo sapiens) (UniProt Q13133); assay: Activation of LXRalpha in human HepG2 cells at 25 uM after 24 hrs by luciferase reporter gene assay relative to vehicle-treated control; format: cell-based
T4 sequence (whole entry): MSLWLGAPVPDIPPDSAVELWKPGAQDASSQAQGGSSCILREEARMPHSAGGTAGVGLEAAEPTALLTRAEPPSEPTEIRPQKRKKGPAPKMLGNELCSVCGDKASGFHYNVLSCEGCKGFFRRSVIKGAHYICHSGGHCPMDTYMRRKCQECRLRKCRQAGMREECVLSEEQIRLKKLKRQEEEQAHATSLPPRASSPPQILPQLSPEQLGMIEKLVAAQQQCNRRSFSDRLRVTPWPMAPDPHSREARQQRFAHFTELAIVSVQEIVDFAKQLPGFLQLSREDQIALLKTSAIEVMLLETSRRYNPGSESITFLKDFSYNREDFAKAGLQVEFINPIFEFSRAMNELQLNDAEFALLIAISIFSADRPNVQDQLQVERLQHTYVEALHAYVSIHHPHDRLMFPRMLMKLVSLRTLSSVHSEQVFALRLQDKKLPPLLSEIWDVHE
Method in brief: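 HepG2 cells in DMEM with 10% FBS, electroporated (160 V, single 70 ms pulse) with pCMX-hLXRα plus LXRE-tk-luc plasmids; plated at 5 × 10^4 cells/well and grown 24 h. Treated with test compounds for 24 h, then lysed for luciferase read-out. Fold induction calculated against vehicle control; 25-hydroxycholesterol as positive control.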

[6] = biological target: T5, Growth/differentiation factor 15 (Homo sapiens) (UniProt Q99988); assay: Activation of NAG-1 in human SW1353 cells at 20 uM after 24 hrs by luciferase reporter gene assay relative to vehicle-treated control; format: cell-based
T5 sequence (whole entry): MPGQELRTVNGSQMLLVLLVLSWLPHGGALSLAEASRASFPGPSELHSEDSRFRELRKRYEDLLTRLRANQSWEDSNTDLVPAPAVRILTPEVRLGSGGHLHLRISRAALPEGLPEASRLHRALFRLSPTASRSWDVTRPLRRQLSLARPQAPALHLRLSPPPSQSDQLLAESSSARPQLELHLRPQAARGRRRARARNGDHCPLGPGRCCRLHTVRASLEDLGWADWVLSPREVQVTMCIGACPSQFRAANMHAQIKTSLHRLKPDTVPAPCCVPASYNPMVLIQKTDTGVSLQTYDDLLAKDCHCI
Method in brief: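 SW1353 chondrosarcoma cells in DMEM/F12 with 10% FBS were electroporated (160 V, one 70 ms pulse) with 25 μg […]. Cells were seeded at 1 × 10^5 per well, then dosed 24 h later for 24 h. Luciferase light output gave fold induction versus vehicle. Positive control: diclofenac.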

HepG2 [7] = assay: Cytotoxicity against human HepG2 cells up to 50 uM after 48 hrs by neutral red assay; format: cell-based; settings: hepg2, 48 h
RAW264.7 = assay: Cytotoxicity against mouse RAW264.7 cells up to 50 uM after 48 hrs by neutral red assay; format: cell-based; settings: raw264.7, 48 h
HepG2 [8] = assay: Antioxidant activity in human HepG2 cells assessed as inhibition of ABAP-induced intracellular peroxyl radical scavenging activity by measuring ROS production measured every 5 mins for 1 hr by fluorescence assay
[9] = Homo sapiens, SW1353, read-out: IC50

SMILES	Activity (HepG2 [7])	Activity (RAW264.7)	IC50 (HepG2 [8]) [µM]	IC50 ([2]; raw264.7)	IC50 ([1]; sw1353)	further results
C=C1C(=O)O[C@@H]2C3O[C@]3(C)CC/C=C(\C)CC[C@@H]12 (some centres not stated)	–	–	–	–	–	IC50 [1, 9]: 1.63 µM; IC50 ([2]; read-out: IC50): 1.05 µM
CC(C)(Oc1ccc(C2CC2(Cl)Cl)cc1)C(=O)O (configuration not stated)	–	–	–	–	–	fold change (FC) [3]: 4.35
CC1(COc2ccc(CC3SC(=O)NC3=O)cc2)CCCCC1 (configuration not stated)	–	–	–	–	–	fold change (FC) [4]: 3.65
C[C@H](CCCC(C)(C)O)[C@H]1CC[C@H]2[C@@H]3CC=C4C[C@@H](O)CC[C@]4(C)[C@H]3CC[C@]12C	–	–	–	–	–	fold change (FC) [5]: 4.67
O=C(O)Cc1ccccc1Nc1c(Cl)cccc1Cl	–	–	–	–	–	fold change (FC) [6]: 2.65
COC(=O)[C@]12C[C@@H](OC(=O)/C=C/c3ccc(O)c(O)c3)[C@@H](OC(=O)/C=C/c3ccc(O)c(O)c3)[C@@H](O1)[C@@H](COC(=O)/C=C/c1ccc(O)c(O)c1)O2 (relative stereo)	Non-toxic	Non-toxic	26	Not Active	–	IC50 [1, 9]: 42 µM
COC(=O)[C@]12C[C@@H](OC(=O)/C=C/c3ccc(O)c(O)c3)[C@@H](O)[C@H](O1)[C@@H](COC(=O)/C=C/c1ccc(O)c(O)c1)O2 (relative stereo)	Non-toxic	Non-toxic	34.5	Not Active	Not Active	–
COC(=O)[C@]12C[C@@H](O)[C@@H](O)[C@H](O1)[C@@H](COC(=O)/C=C/c1ccc(O)c(O)c1)O2 (relative stereo)	Non-toxic	Non-toxic	86	Not Active	Not Active	–
O=C(/C=C/c1ccc(O)c(O)c1)OC[C@H]1O[C@@]2(C(=O)O)C[C@@H](OC(=O)/C=C/c3ccc(O)c(O)c3)[C@@H](OC(=O)/C=C/c3ccc(O)c(O)c3)[C@H]1O2 (relative stereo)	Non-toxic	Non-toxic	59.5	Not Active	Not Active	–
O=C(/C=C/c1ccc(O)c(O)c1)OC[C@H]1O[C@@]2(C(=O)O)C[C@@H](OC(=O)/C=C/c3ccc(O)c(O)c3)[C@@H](O)[C@@H]1O2 (relative stereo)	Non-toxic	Non-toxic	79	Not Active	Not Active	–
O=C(/C=C/c1ccc(O)c(O)c1)OC[C@H]1O[C@@]2(C(=O)O)C[C@@H](O)[C@@H](O)[C@@H]1O2 (relative stereo)	Non-toxic	Non-toxic	> 100	Not Active	Not Active	–
O=c1c(O)c(-c2ccc(O)c(O)c2)oc2cc(O)cc(O)c12 [QUERCETIN]	–	–	11	–	–	–
